pEC50, pIC50, pKd: −log10 of the molar value. The source made the active and inactive calls.
Legend:
[1] = system: Staphylococcus aureus; test: Antibacterial activity against multidrug resistant Staphylococcus aureus ATCC BAA-44 after 6 to 8 hrs; type: functional, organism-based
[2] = Cytotoxicity against human THLE3 cells after 48 hrs by Alamar blue assay; type: cell-based
Procedure, shortened: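 THLE-3 cells, grown in BEBM with the BEGM kit and 10% FBS, were seeded at 1,500 cells/well and allowed 24 h at 37°C, 5% CO2. Compounds were then added at 100 µM to 46 nM final (3-fold steps, 0.1% DMSO) for 48 h. […] CC50 is the log-average of at least triplicate runs.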

[3] = molecular target: T1, E. coli GroEL/ES (Escherichia coli, UniProt P0A6F5); test: Inhibition of Escherichia coli GroEL expressed in Escherichia coliDH5alpha/Escherichia coli GroES expressed in Escherichia coli BL21 (DE3) assessed as reduction in GroEL/GroES-mediated denatured MDH refolding by measuring MDH enzyme activity using sodium mesoxalate as substrate after 20 to 40 mins by spectrometric analysis
T1 sequence (P0A6F5 whole entry, looked up): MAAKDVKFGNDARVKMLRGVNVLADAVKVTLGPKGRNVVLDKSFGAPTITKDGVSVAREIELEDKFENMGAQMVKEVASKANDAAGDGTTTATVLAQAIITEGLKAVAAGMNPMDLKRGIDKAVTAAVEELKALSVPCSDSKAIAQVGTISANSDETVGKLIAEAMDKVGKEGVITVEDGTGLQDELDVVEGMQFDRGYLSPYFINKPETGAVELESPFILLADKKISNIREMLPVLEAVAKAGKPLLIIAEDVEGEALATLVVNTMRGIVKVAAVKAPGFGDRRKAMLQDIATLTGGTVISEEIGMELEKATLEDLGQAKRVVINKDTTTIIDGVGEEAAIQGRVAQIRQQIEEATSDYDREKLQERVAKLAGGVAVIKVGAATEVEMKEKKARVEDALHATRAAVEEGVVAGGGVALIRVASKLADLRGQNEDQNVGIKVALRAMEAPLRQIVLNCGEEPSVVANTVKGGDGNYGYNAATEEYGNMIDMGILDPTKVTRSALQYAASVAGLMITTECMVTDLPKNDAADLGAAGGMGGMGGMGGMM
Procedure, shortened: (§1)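 Coupled refolding assay: denatured rhodanese or MDH refolded by GroEL/ES (50 nM GroEL tetradecamer, 700 nM subunits), read-out via enzymatic activity of refolded substrate; counter-screened against native enzyme activity. IC₅₀ as back-calculated mean of log-transformed replicate values.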

[4] = molecular target: HSP60/HSP10 (Homo sapiens, UniProt P10809); test: Inhibition of human N-terminal octa-His-tagged HSP60 expressed in Escherichia coli Rosetta(DE3) pLysS/human HSP10 expressed in Escherichia coli Rosetta(DE3) assessed as reduction in HSP60/HSP10-mediated denatured MDH refolding by measuring MDH enzyme activity using sodium mesoxalate as substrate after 40 to 60 mins by spectrometric analysis
Chain of HSP60/HSP10 (P10809 whole entry): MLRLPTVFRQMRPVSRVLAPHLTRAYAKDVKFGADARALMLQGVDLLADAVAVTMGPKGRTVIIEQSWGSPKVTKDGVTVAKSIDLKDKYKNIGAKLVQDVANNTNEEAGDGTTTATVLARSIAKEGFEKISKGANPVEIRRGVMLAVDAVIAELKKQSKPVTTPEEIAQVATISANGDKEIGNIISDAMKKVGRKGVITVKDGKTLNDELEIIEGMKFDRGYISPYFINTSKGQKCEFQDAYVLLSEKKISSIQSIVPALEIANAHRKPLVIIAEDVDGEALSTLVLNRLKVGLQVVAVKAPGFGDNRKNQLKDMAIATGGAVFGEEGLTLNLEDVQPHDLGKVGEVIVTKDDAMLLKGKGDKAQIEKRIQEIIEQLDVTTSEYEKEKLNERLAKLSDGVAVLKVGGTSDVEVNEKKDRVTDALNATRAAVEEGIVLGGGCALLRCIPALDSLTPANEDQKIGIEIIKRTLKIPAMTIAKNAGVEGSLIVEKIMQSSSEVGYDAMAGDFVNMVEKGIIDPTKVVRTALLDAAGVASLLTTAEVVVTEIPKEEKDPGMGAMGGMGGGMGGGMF
Chain of HSP60/HSP10 (P61604 whole entry, further chain): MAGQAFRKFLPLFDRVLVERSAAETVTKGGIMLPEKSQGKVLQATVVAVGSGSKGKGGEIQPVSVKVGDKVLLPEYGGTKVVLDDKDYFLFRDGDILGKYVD
Procedure, shortened: (§2)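 Chaperonin-mediated refolding of denatured MDH, coupled to MDH enzymatic activity as the reporter. Human HSP60/10 (HSP60 without its 26-residue mitochondrial signal peptide) or E. coli GroEL/ES was used, with GroEL tetradecamer at 50 nM (700 nM subunits) during the refolding cycle. IC50s from replicate dose-response curves were averaged as logs after ROUT outlier removal.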

[5] = molecular target: T2, Thiosulfate sulfurtransferase (Homo sapiens, UniProt Q16762); test: Inhibition of refolded rhodanese (unknown origin) preincubated with Escherichia coli GroEL/GroES for 60 mins by measuring […] after 20 to 40 mins by spectrometric analysis
T2 sequence (Q16762 whole entry): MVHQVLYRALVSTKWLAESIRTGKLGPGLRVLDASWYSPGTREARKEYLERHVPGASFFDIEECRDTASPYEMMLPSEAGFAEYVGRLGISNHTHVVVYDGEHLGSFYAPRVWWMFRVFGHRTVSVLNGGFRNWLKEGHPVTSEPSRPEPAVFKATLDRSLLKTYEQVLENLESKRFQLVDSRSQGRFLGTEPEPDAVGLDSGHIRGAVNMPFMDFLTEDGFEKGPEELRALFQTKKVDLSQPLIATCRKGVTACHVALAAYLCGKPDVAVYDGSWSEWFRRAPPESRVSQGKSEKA

[6] = Inhibition of refolded MDH (unknown origin) preincubated with Escherichia coli GroEL/GroES for 45 mins using sodium mesoxalate as substrate by spectrometric analysis; design: species or system Homo sapiens; procedure, shortened: as §2
[7] = molecular target: T1, E. coli GroEL/ES; test: Inhibition of Escherichia coli GroEL expressed in Escherichia coli DH5alpha/Escherichia coli GroES expressed in Escherichia coli BL21 (DE3) assessed as reduction in GroEL/GroES-mediated denatured rhodanese refolding by measuring rhodanese enzyme activity after 45 mins by spectrometric analysis; procedure, shortened: as §1
[8] = Binding affinity to Escherichia coli GroEL expressed in Escherichia coli DH5alpha by ITC assay
Procedure, shortened: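 ITC at 20°C: 400 µM GroEL (monomer) in syringe titrated into 50 µM compound in cell, matched buffer 20 mM HEPES pH 7.4, 50 mM KCl, 10 mM MgCl₂, 1% DMSO; 0.4 µL first injection discarded, then 2.0 µL injections at 3-min intervals, 600 rpm. Single-site fit gave Kd, n, ΔH, ΔS; five or six replicates.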

[9] = system: Staphylococcus aureus; test: Antibacterial activity against multidrug resistant Staphylococcus aureus ATCC BAA-44 at >100 uM passaged for 12 days in fresh liquid media supplemented with compound; type: functional, organism-based
[10] = Selectivity index, ratio of CC50 for human THLE3 cells to EC50 for multidrug resistant Staphylococcus aureus ATCC BAA-44; type: toxicity; settings: read-out: Ratio CC50/EC50
[11] = system: Klebsiella pneumoniae; test: Antibacterial activity against Klebsiella pneumoniae ATCC 13883 after 6 to 8 hrs; type: functional, organism-based
Procedure, shortened: (§3)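 Stagnant liquid-culture proliferation assay at 37°C in broth cation-adjusted with 25 mg/L Ca²⁺ and 12.5 mg/L Mg²⁺, with compounds stamped into the wells. […] OD600 turbidity was read at 6–8 h (K. pneumoniae, E. cloacae, P. aeruginosa) or 24 h (A. baumannii). EC50 came from non-linear regression, averaged in log form over replicates.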

[12] = system: Acinetobacter baumannii; test: Antibacterial activity against Acinetobacter baumannii ATCC 19606 after 24 hrs; type: functional, organism-based; settings: for Activity: ATCC 19606 = CIP 70.34 = JCM 6841; procedure, shortened: as §3
[13] = system: Pseudomonas aeruginosa; test: Antibacterial activity against Pseudomonas aeruginosa ATCC 10145 after 6 to 8 hrs; type: functional, organism-based; procedure, shortened: as §3
[14] = system: Enterobacter cloacae; test: Antibacterial activity against Enterobacter cloacae subsp. cloacae ATCC 13047 after 6 to 8 hrs; type: functional, organism-based; procedure, shortened: as §3
[15] = system: Staphylococcus aureus; test: Antibacterial activity against multidrug resistant Staphylococcus aureus ATCC BAA-44 at >100 uM passaged for 12 days in fresh liquid media supplemented with compound followed by re-culturing for 24 hrs on agar and another 24 hrs in liquid medium; type: functional, organism-based
Procedure, shortened: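 After 12-day serial passage under compound, resistant culture regrown without inhibitor 24 h on agar then 24 h in liquid medium, then retested for growth inhibition; % growth inhibition averaged (±SD) from 4 replicates.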

Row | Compound | pEC50 [1] | CC50 at 48 h [2] | pIC50 [3] | pIC50 [4] | pIC50 [5] | pIC50 [6] | pIC50 [7] | pKd [8] | Activity [9] | selectivity ratio [10] | Activity [11] | Activity [12] | Activity [13] | Activity [14] | Activity [15] | pEC50 ([12]; ATCC 19606 = CIP 70.34 = JCM 6841, 24 h)
1 | O=S(=O)(Nc1ccc2oc(-c3ccc(NS(=O)(=O)c4ccc(Cl)s4)cc3)nc2c1)c1cccc(C(F)(F)F)c1 | 5.96 | 36 µM | 5.17 | 5.30 | < 4.00 | 4.37 | – | – | – | – | – | – | – | – | – | –
2 | NCc1ccc(S(=O)(=O)Nc2ccc(-c3nc4cc(NS(=O)(=O)c5ccc(Cl)s5)ccc4o3)cc2)cc1 | 4.72 | – | 5.89 | – | – | – | 5.49 | 7.44 | Active | – | – | – | – | – | – | –
3 | O=S(=O)(Nc1ccc2oc(-c3ccc(NS(=O)(=O)c4ccc(Cl)s4)cc3)nc2c1)c1ccc(Cl)c(Cl)c1 | 6.28 | 24 µM | 5.29 | 5.33 | < 4.00 | < 4.20 | 5.19 | – | – | 46 | – | – | – | – | – | –
4 | NCc1ccc(S(=O)(=O)Nc2ccc3oc(-c4ccc(NS(=O)(=O)c5ccc(Cl)s5)cc4)nc3c2)cc1 | – | – | 5.51 | – | – | – | – | 6.82 | – | – | – | – | – | – | – | –
5 | O=S(=O)(Nc1ccc(-c2nc3cc(NS(=O)(=O)c4cccc(C(F)(F)F)c4)ccc3o2)cc1)c1cccc(C(F)(F)F)c1 | 5.70 | 24 µM | – | 4.24 | < 4.00 | < 4.20 | – | – | – | – | inactive | inactive | inactive | inactive | – | –
6 | O=[N+]([O-])c1cc(S(=O)(=O)Nc2ccc(-c3nc4cc(NS(=O)(=O)c5ccc(Cl)s5)ccc4o3)cc2)ccc1Cl | 5.77 | 17 µM | 5.82 | 5.68 | 4.28 | 4.47 | 5.70 | – | – | 10 | – | – | – | – | Active | –
7 | O=S(=O)(Nc1ccc(-c2nc3cc(NS(=O)(=O)c4ccc(Cl)s4)ccc3o2)cc1)c1ccc(Cl)c(C(F)(F)F)c1 | 5.70 | 22 µM | – | 5.21 | < 4.00 | < 4.20 | – | – | – | – | – | – | – | – | – | 4.43
8 | O=[N+]([O-])c1cc(S(=O)(=O)Nc2ccc3oc(-c4ccc(NS(=O)(=O)c5ccc(Cl)s5)cc4)nc3c2)ccc1Cl | 6.01 | 11 µM | – | 6.00 | < 4.00 | 4.43 | 6.00 | – | – | – | – | – | – | – | – | –
9 | O=[N+]([O-])c1ccc(S(=O)(=O)Nc2ccc(-c3nc4cc(NS(=O)(=O)c5ccc([N+](=O)[O-])cc5)ccc4o3)cc2)cc1 | 5.14 | 47 µM | – | 4.29 | < 4.00 | < 4.20 | – | – | – | – | inactive | inactive | inactive | inactive | – | –
